According to ChEMBL document CHEMBL1148939, “Montacin and cis-montacin, two new cytotoxic monotetrahydrofuran annonaceous acetogenins from Annona montana” (2004):
In brackets after ≈: the same amount, converted by molar mass.

Columns and labels:
KB [1] = test: Cytotoxicity against human vincristine-resistant KB cells after 3 days by SRB assay; type: functional; details: 72 h, read-out: ED50 (the source's name)
Summary of the method: (§1)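 Cells were grown in RPMI-1640 with 25 mM HEPES, 0.25% NaHCO3, 10% FBS and kanamycin. Freshly trypsinized cells were seeded at 1500-7500 per well with compound from a DMSO-diluted stock and cultured for 3 days. Attached cells were fixed with cold 50% TCA, stained with 0.4% SRB, and the solubilized dye was read at 562 nm. ED50 is the concentration giving 50% growth reduction over 3 days.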

1A9 [2] = test: Cytotoxicity against human 1A9 cells after 3 days by SRB assay in presence of Ca2+; type: functional; details: 1A9, 72 h, read-out: ED50 (the source's name)
Summary of the method: (§2)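 This is the 3-day SRB growth assay in RPMI-1640 with 10% FBS and 25 mM HEPES, with CaCl2 added to the bioassay as the Ca2+ source. Trypsinized cells were seeded at 1500-7500 per well with DMSO-diluted compound, then fixed with cold TCA, stained with 0.4% SRB and read at 562 nm. ED50 is the concentration causing 50% growth reduction.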

HCT-8 [3] = test: Cytotoxicity against human HCT8 cells after 3 days by SRB assay in presence of Ca2+; type: functional; details: HCT-8, 72 h, read-out: ED50 (the source's name); summary of the method: as §2
KB [4] = test: Cytotoxicity against human KB cells after 3 days by SRB assay; type: functional; details: 72 h, read-out: ED50 (the source's name); summary of the method: as §1
KB [5] = test: Cytotoxicity against human KB cells after 3 days by SRB assay in presence of Ca2+; type: functional; details: 72 h, read-out: ED50 (the source's name); summary of the method: as §2
1A9/ptx-10 [6] = test: Cytotoxicity against human 1A9/PTX10 cells after 6 days by SRB assay; type: functional; details: 1A9/ptx-10, 144 h, read-out: ED50 (the source's name)
Summary of the method: (§3)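 Parent 1A9 ovarian cells or the PTX10 subline (mutated β-tubulin) were grown in RPMI-1640 with 25 mM HEPES, 0.25% NaHCO3, 10% FBS and kanamycin. Freshly trypsinized cells were seeded at 1500-7500 per well with DMSO-diluted compound, cultured for 6 days, and evaluated by SRB staining. Activity was expressed as ED50.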

1A9/ptx-10 [7] = test: Cytotoxicity against human 1A9/PTX10 cells after 6 days by SRB assay in presence of Ca2+; type: functional; details: 1A9/ptx-10, 144 h, read-out: ED50 (the source's name)
Summary of the method: (§4)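 1A9 ovarian cells or the β-tubulin-mutant PTX10 subline were grown in RPMI-1640 with 10% FBS and 25 mM HEPES. CaCl2 was included in the bioassay as the Ca2+ source. Cells were seeded at 1500-7500 per well with DMSO-diluted compound and cultured for 6 days before SRB staining. The read-out was ED50.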

1A9/ptx-10 [8] = test: Cytotoxicity against human 1A9/PTX10 cells after 3 days by SRB assay; type: functional; details: 1A9/ptx-10, 72 h, read-out: ED50 (the source's name); summary of the method: as §1
[9] = Cytotoxicity against human U87MG cells after 3 days by SRB assay in presence of Ca2+; type: functional, U-87MG ATCC; details: U-87 MG, 72 h, read-out: ED50 (the source's name)
MCF7 [10] = test: Cytotoxicity against human MCF7 cells after 3 days by SRB assay in presence of Ca2+; type: functional; details: MCF7, 72 h, read-out: ED50 (the source's name); summary of the method: as §2
1A9 [11] = test: Cytotoxicity against human 1A9 cells after 3 days by SRB assay; type: functional; details: 1A9, 72 h, read-out: ED50 (the source's name); summary of the method: as §1
PC-3 [12] = test: Cytotoxicity against human PC3 cells after 3 days by SRB assay; type: functional; details: PC-3, 72 h, read-out: ED50 (the source's name); summary of the method: as §1
1A9 [13] = test: Cytotoxicity against human 1A9 cells after 6 days by SRB assay; type: functional; details: 1A9, 144 h, read-out: ED50 (the source's name); summary of the method: as §3
KB [14] = test: Cytotoxicity against human vincristine-resistant KB cells after 3 days by SRB assay in presence of Ca2+; type: functional; details: 72 h, read-out: ED50 (the source's name); summary of the method: as §2
MCF7 [15] = test: Cytotoxicity against human MCF7 cells after 3 days by SRB assay; type: functional; details: MCF7, 72 h, read-out: ED50 (the source's name); summary of the method: as §1
[16] = Cytotoxicity against human U87MG cells after 3 days by SRB assay; type: functional, U-87MG ATCC; details: U-87 MG, 72 h, read-out: ED50 (the source's name)
A549 [17] = test: Cytotoxicity against human A549 cells after 3 days by SRB assay; type: functional; details: A549, 72 h, read-out: ED50 (the source's name); summary of the method: as §1
PC-3 [18] = test: Cytotoxicity against human PC3 cells after 3 days by SRB assay in presence of Ca2+; type: functional; details: PC-3, 72 h, read-out: ED50 (the source's name); summary of the method: as §2
HCT-8 [19] = test: Cytotoxicity against human HCT8 cells after 3 days by SRB assay; type: functional; details: HCT-8, 72 h, read-out: ED50 (the source's name); summary of the method: as §1
A549 [20] = test: Cytotoxicity against human A549 cells after 3 days by SRB assay in presence of Ca2+; type: functional; details: A549, 72 h, read-out: ED50 (the source's name); summary of the method: as §2
1A9/ptx-10 [21] = test: Cytotoxicity against human 1A9/PTX10 cells after 3 days by SRB assay in presence of Ca2+; type: functional; details: 1A9/ptx-10, 72 h, read-out: ED50 (the source's name); summary of the method: as §2
1A9 [22] = test: Cytotoxicity against human 1A9 cells after 6 days by SRB assay in presence of Ca2+; type: functional; details: 1A9, 144 h, read-out: ED50 (the source's name); summary of the method: as §4
[23] = Cytotoxicity against human CAKI cells after 3 days by SRB assay in presence of Ca2+; type: functional; details: 72 h, read-out: ED50 (the source's name); summary of the method: as §2
[24] = Cytotoxicity against human CAKI cells after 3 days by SRB assay; type: functional; details: 72 h, read-out: ED50 (the source's name); summary of the method: as §1
SK-MEL-2 [25] = test: Cytotoxicity against human SK-MEL-2 cells after 3 days by SRB assay in presence of Ca2+; type: functional; details: SK-MEL-2, 72 h, read-out: ED50 (the source's name); summary of the method: as §2
SK-MEL-2 [26] = test: Cytotoxicity against human SK-MEL-2 cells after 3 days by SRB assay; type: functional; details: SK-MEL-2, 72 h, read-out: ED50 (the source's name); summary of the method: as §1

| Structure (SMILES) | EC50 (KB [1]) [µg/mL] | EC50 (1A9 [2]) [µg/mL] | EC50 (HCT-8 [3]) [µg/mL] | EC50 (KB [4]) [µg/mL] | EC50 (KB [5]) [µg/mL] | EC50 (1A9/ptx-10 [6]) [µg/mL] | EC50 (1A9/ptx-10 [7]) [µg/mL] | EC50 (1A9/ptx-10 [8]) [µg/mL] | EC50 [9] [µg/mL] | EC50 (MCF7 [10]) [µg/mL] | EC50 (1A9 [11]) [µg/mL] | EC50 (PC-3 [12]) [µg/mL] | EC50 (1A9 [13]) [µg/mL] | EC50 (KB [14]) [µg/mL] | EC50 (MCF7 [15]) [µg/mL] | EC50 [16] [µg/mL] | EC50 (A549 [17]) [µg/mL] | EC50 (PC-3 [18]) [µg/mL] | EC50 (HCT-8 [19]) [µg/mL] | EC50 (A549 [20]) [µg/mL] | further results |
| --- | --- | --- | --- | --- | --- | --- | --- | --- | --- | --- | --- | --- | --- | --- | --- | --- | --- | --- | --- | --- | --- |
| CCCCCCC[C@@H](O)[C@H]1CC[C@@H]([C@@H](O)CCCCCCCCCC[C@@H](O)CC(=O)CC[C@@H](O)CC2=C[C@H](C)OC2=O)O1 | 13.4 (≈ 21.9 µM) | 2 | 11.7 | 7.7 (≈ 12.6 µM) | 8.2 | 1.8 (≈ 2.95 µM) | 0.11 | 5.9 (≈ 9.66 µM) | 14.3 | 6.4 | 3.6 (≈ 5.89 µM) | 11.9 (≈ 19.5 µM) | 0.54 (≈ 0.884 µM) | 13.8 | 6.7 (≈ 11 µM) | 15 (≈ 24.6 µM) | 6 (≈ 9.82 µM) | 12.1 | 12.9 (≈ 21.1 µM) | 5.5 | EC50 (1A9/ptx-10 [21]): 5.3 µg/mL; EC50 (1A9 [22]): 0.13 µg/mL |
| CCCCCCC[C@H](O)[C@@H]1CC[C@@H]([C@@H](O)CCCCCCCCCC[C@H](O)CC(=O)CC[C@@H](O)CC2=C[C@H](C)OC2=O)O1 [MONTACIN] | > 20 | 6.7 | 12.3 | 16.6 (≈ 27.2 µM) | 9.1 | 7.9 (≈ 12.9 µM) | 2.8 | > 10 | 14.2 | 5.5 | > 10 | > 20 | 6.7 (≈ 11 µM) | 13.9 | 10 (≈ 16.4 µM) | > 20 | 12.9 (≈ 21.1 µM) | 14.2 | 16.5 (≈ 27 µM) | 7.4 | EC50 [23]: 14.2 µg/mL; EC50 [24]: > 20 µg/mL; EC50 (SK-MEL-2 [25]): 13.3 µg/mL; EC50 (SK-MEL-2 [26]): 11.2 µg/mL (≈ 18.3 µM); EC50 (1A9/ptx-10 [21]): 7.5 µg/mL; EC50 (1A9 [22]): 4.5 µg/mL |
